Laboratory results: ChEMBL document CHEMBL4359879, “Synthesis and evaluation of 2-carboxy indole derivatives as potent and selective anti-leukemic agents” (Eur J Med Chem, 2019)
Calls of active or inactive are those of the source. No cut-off for these calls is given here.

How the values were obtained:
Format in all cases: functional, cell-based
[1] = tested on: CCRF-CEM; test: Antiproliferative activity against human CEM cells incubated for 48 hrs by MTT assay
How it was run: (§1)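 Cells grown in RPMI-1640 with 10% FBS, penicillin/streptomycin, 37 °C, 5% CO2. After 48 h of exposure to a dilution series, MTT was added (0.5 mg/ml final) for 4 h. Formazan was dissolved overnight in acidic SDS (10% SDS, 0.01 mol/L HCl) and absorbance read at 570 and 620 nm. Survival was expressed relative to controls, and EC50 was fitted from dose-response curves.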

[2] = tested on: RS4-11; test: Antiproliferative activity against human RS4:11 cells incubated for 48 hrs by MTT assay; settings: RS4-11, 48 h; how it was run: as §1
[3] = tested on: HL-60; test: Induction of differentiation in human HL60 cells assessed as increase in CD14 positive cells at 100 nM incubated for 48 hrs by 7-AAD staining-based flow cytometric analysis
How it was run: (§2)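 Vitamin D3 at 100 nM and ATRA at 2 μM served as positive controls. Stained with APC anti-CD11b and PE anti-CD14 for 30 min at 4 °C, then 7-AAD.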

[4] = tested on: HL-60; test: Induction of differentiation in human HL60 cells assessed as increase in CD11b positive cells at 2 uM incubated for 48 hrs by 7-AAD staining-based flow cytometric analysis; how it was run: as §2

Compound | EC50 [1] [µM] | EC50 [2] [µM] | Activity [3] | Activity [4]
COC(=O)c1c(-c2ccc(C(F)(F)F)cc2)c2ccc(OC)cc2n1Cc1ccccc1 | > 100 | > 100 | – | –
COC(=O)c1[nH]c2cc(C(F)(F)F)ccc2c1-c1ccc(C(F)(F)F)cc1 | > 100 | > 100 | – | –
COC(=O)c1[nH]c2cc(OC)ccc2c1C | > 100 | > 100 | – | –
COC(=O)c1[nH]c2cc(OC)ccc2c1C(=O)OC | > 100 | > 100 | – | –
COC(=O)c1[nH]c2ccccc2c1-c1ccc(F)cc1 | > 100 | > 100 | – | –
COC(=O)c1[nH]c2cc(OC)ccc2c1-c1ccc(Br)cc1 | 0.33 | 0.2 | – | –
COc1ccc2c(-c3ccc(C(F)(F)F)cc3)c(C(=O)N3CCOCC3)[nH]c2c1 | 29.7 | 47.6 | – | –
COc1ccc2c(-c3ccc(C(F)(F)F)cc3)c(C(=O)OC(C)(C)C)[nH]c2c1 | > 100 | > 100 | – | –
C=C1/C(=C\C=C2/CCC[C@]3(C)[C@@H]([C@H](C)CCCC(C)(C)O)CC[C@@H]23)C[C@@H](O)C[C@@H]1O | – | – | Active | –
CCc1c(C(=O)OC)[nH]c2cc(OC)ccc12 | > 100 | > 100 | – | –
COC(=O)c1c(-c2ccc(C(F)(F)F)cc2)c2ccc(OC)cc2n1O | 0.39 | 0.3 | – | –
COC(=O)c1[nH]c2cc(C(F)(F)F)ccc2c1-c1ccc(OC)cc1 | > 100 | > 100 | – | –
COC(=O)c1[nH]c2cc(OC)ccc2c1-c1ccc(Cl)c(Cl)c1 | 0.58 | 3.8 | – | –
COC(=O)Cc1c(C(=O)OC)[nH]c2cc(OC)ccc12 | > 100 | > 100 | – | –
COC(=O)c1[nH]c2ccccc2c1-c1ccc(OC)cc1 | > 100 | > 100 | – | –
COC(=O)c1[nH]c2ccc(OC)cc2c1-c1ccc(C(F)(F)F)cc1 | > 100 | > 100 | – | –
COC(=O)c1[nH]c2cc(OC)ccc2c1-c1ccc(F)cc1 | 10 | 85.6 | – | –
CC1=C(/C=C/C(C)=C/C=C/C(C)=C/C(=O)O)C(C)(C)CCC1 | – | – | – | Active
COC(=O)c1[nH]c2cc(OC)ccc2c1CC(C)C | 16.6 | 37.8 | – | –
COC(=O)c1[nH]c2cc(OC)ccc2c1C1CCCCC1 | 80.2 | > 100 | – | –
COC(=O)c1[nH]c2cc(OC)ccc2c1C(C)C | > 100 | 81.5 | – | –

Second part, led by results:

EC50 [1] [µM] | EC50 [2] [µM] | Compound | Activity [3] | Activity [4]
8.7 | 61.6 | COC(=O)c1[nH]c2cc(OC)ccc2c1Cc1ccccc1 | – | –
35.8 | 95.2 | COC(=O)c1[nH]c2ccccc2c1-c1ccccc1 | – | –
> 100 | > 100 | CCOC(=O)c1[nH]c2cc(OC)ccc2c1-c1ccc(C(F)(F)F)cc1 | – | –
19.8 | 24.4 | COc1ccc2c(-c3ccc(C(F)(F)F)cc3)c(C(=O)O)[nH]c2c1 | – | –
1.9 | 10.5 | COC(=O)c1[nH]c2cc(OC)ccc2c1-c1ccccc1OC | – | –
> 100 | > 100 | COC(=O)c1[nH]c2cc(C(F)(F)F)ccc2c1-c1ccccc1 | – | –
> 100 | > 100 | COC(=O)c1[nH]c2ccccc2c1-c1ccc(C(F)(F)F)cc1 | – | –
52 | 43.1 | COc1ccc2c(-c3ccc(C(F)(F)F)cc3)c(C(=O)N[C@@H](Cc3ccccc3)C(=O)O)[nH]c2c1 | – | –
> 100 | > 100 | COC(=O)c1c(-c2ccc(C(F)(F)F)cc2)c2ccc(OC)cc2n1C | – | –
9.9 | 10.3 | COC(=O)c1[nH]c2cc(O)ccc2c1-c1ccc(C(F)(F)F)cc1 | – | –
